According to ChEMBL document CHEMBL3877310, “Rickettsia prowazekii methionine aminopeptidase as a promising target for the development of antibacterial agents” (Bioorg Med Chem, 2017):
pIC50: −log10 of the molar value. Activity calls are given as the source filed them. The calls are words filed in the database; no cut-off is given here.

How the values were obtained:
Rattus norvegicus [1] = organism: Rattus norvegicus; assay: Cytotoxicity against CD rat primary pulmonary vascular endothelial cells assessed as reduction in cell viability at 0.3 to 300 uM measured after 72 hrs by WST1 assay; assay type: toxicity, cell-based
Outline: (§1)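 Uninfected primary CD-rat pulmonary ECs (passage <15, DMEM high glucose/10% FBS/4 mM L-glutamine, 37 °C, 5% CO2) exposed to compounds over graded ranges with 0.3% DMSO as solvent. Viability read as WST-1 metabolism.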

Endothelial cell [2] = assay: Antibacterial activity against Rickettsia prowazekii str. Breinl infected in CD rat primary pulmonary vascular endothelial cells assessed as protection against bacterial infection by measuring restoration of host cell viability at 0.3 to 300 uM measured 72 hrs post infection by WST1 assay; assay type: functional, cell-based
[3] = biological target: Methionine aminopeptidase 2 (Homo sapiens, UniProt P50579); assay: Inhibition of recombinant full length human N-terminal GST/His6-tagged methionine aminopeptidase 2 expressed in baculovirus infected sf9 cells using methionylprolyl-p-nitroanilide as substrate preincubated for 20 mins followed by substrate addition measured for 20 mins in presence of MnCl2 by proline aminopeptidase coupled enzyme assay
[4] = biological target: Methionine aminopeptidase 1 (Homo sapiens, UniProt P53582); assay: Inhibition of recombinant full length human His-tagged methionine aminopeptidase 1 expressed in Escherichia coli BL21(DE3) using methionylprolyl-p-nitroanilide as substrate preincubated for 20 mins followed by substrate addition measured for 20 mins in presence of CoCl2 by proline aminopeptidase coupled enzyme assay
Endothelial cell [5] = assay: Antibacterial activity against Rickettsia prowazekii str. Breinl infected in CD rat primary pulmonary vascular endothelial cells assessed as protection against bacterial infection by measuring restoration of host cell viability at 0.03 to 30 uM measured 72 hrs post infection by WST1 assay; assay type: functional, cell-based
Rattus norvegicus [6] = organism: Rattus norvegicus; assay: Cytotoxicity against CD rat primary pulmonary vascular endothelial cells assessed as reduction in cell viability at 0.03 to 30 uM measured after 72 hrs by WST1 assay; assay type: toxicity, cell-based; outline: as §1
Rattus norvegicus [7] = organism: Rattus norvegicus; assay: Cytotoxicity against CD rat primary pulmonary vascular endothelial cells assessed as reduction in cell viability at 0.0075 to 7.5 uM measured after 72 hrs by WST1 assay; assay type: toxicity, cell-based; outline: as §1
[8] = (§2) Antibacterial activity against Rickettsia prowazekii str. Breinl infected with 50:1 multiplicity of infection in CD rat primary pulmonary vascular endothelial cells assessed as restoration of host cell viability by measuring fold reduction in viability at 0.3 to 300 uM measured 72 hrs post infection by WST1 assay relative to control; assay type: functional
Rattus norvegicus [9] = organism: Rattus norvegicus; assay: Cytotoxicity against CD rat primary pulmonary vascular endothelial cells assessed as effect on appearance of cell monolayers at 300 uM measured after 72 hrs by Hoechst 33258/phalloidin staining based fluorescence microscopic analysis; assay type: toxicity
Endothelial cell [10] = assay: Antibacterial activity against Rickettsia prowazekii str. Breinl infected in CD rat primary pulmonary vascular endothelial cells assessed as bacterial shape change at 300 uM measured 72 hrs post infection by Hoechst 33258/phalloidin staining based fluorescence microscopic analysis; assay type: functional
Rattus norvegicus [11] = organism: Rattus norvegicus; assay: Cytotoxicity against CD rat primary pulmonary vascular endothelial cells assessed as reduction in cell viability at 0.02 to 20 uM measured after 72 hrs by WST1 assay; assay type: toxicity, cell-based; outline: as §1
Endothelial cell [12] = assay: Antibacterial activity against Rickettsia prowazekii str. Breinl infected in CD rat primary pulmonary vascular endothelial cells assessed as protection against bacterial infection by measuring restoration of host cell viability at 0.003 to 3 uM measured 72 hrs post infection by WST1 assay; assay type: functional, cell-based
[13] = as §2, with “0.003” for “0.3”, “3” for “300”; assay type: functional
Rattus norvegicus [14] = organism: Rattus norvegicus; assay: Cytotoxicity against CD rat primary pulmonary vascular endothelial cells assessed as reduction in cell viability at 0.003 to 3 uM measured after 72 hrs by WST1 assay; assay type: toxicity, cell-based; outline: as §1
Endothelial cell [15] = assay: Antibacterial activity against Rickettsia prowazekii str. Breinl infected in CD rat primary pulmonary vascular endothelial cells assessed as bacterial shape change at 25 ug/ml measured 72 hrs post infection by Hoechst 33258/phalloidin staining based fluorescence microscopic analysis; assay type: functional

Chain of Methionine aminopeptidase 2 (P50579 whole entry): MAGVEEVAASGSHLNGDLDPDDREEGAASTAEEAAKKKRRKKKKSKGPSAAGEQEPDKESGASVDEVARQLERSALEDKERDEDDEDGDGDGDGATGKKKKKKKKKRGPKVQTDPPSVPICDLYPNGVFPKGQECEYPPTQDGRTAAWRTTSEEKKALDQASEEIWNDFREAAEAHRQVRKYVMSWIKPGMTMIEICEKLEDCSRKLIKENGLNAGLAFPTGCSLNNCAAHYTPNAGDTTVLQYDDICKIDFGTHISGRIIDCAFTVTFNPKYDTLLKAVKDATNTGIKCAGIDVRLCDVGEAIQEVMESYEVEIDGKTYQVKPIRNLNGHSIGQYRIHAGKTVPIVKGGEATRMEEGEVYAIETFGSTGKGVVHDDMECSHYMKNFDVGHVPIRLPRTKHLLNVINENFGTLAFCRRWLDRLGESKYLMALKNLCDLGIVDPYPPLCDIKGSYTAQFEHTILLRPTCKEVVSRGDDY

Nc1n[nH]c(SCc2ccccc2Cl)n1
Activity (Rattus norvegicus [1]): Non-Toxic
Activity (Endothelial cell [2]): Active

Oc1cccc2cccnc12 [OXYQUINOLINE]
pIC50 [3]: 5.90
pIC50 [4]: 4.89
Activity (Endothelial cell [5]): Active
Activity (Rattus norvegicus [6]): Non-Toxic

O=[N+]([O-])c1cc(CN2CCCCC2)c(O)c2ncccc12
Activity (Rattus norvegicus [7]): Non-Toxic

CC(C)c1ccc(CSc2nnc(N)[nH]2)cc1
Activity (Rattus norvegicus [6]): Non-Toxic

O=C(O)c1ccc(-c2ccccc2Cl)o1
Activity (Rattus norvegicus [1]): Non-Toxic

Nc1nnc(SCc2ccc(Cl)cc2)[nH]1
fold change (FC) [8]: 1.2
Activity (Rattus norvegicus [1]): Non-Toxic
Activity (Endothelial cell [2]): Active
Activity (Rattus norvegicus [9]): Non-Toxic
Activity (Endothelial cell [10]): Active

Oc1c(CN2CCOCC2)cc(Cl)c2cccnc12
Activity (Rattus norvegicus [11]): Non-Toxic

Nc1nnc(SCc2ccc(Cl)cc2Cl)[nH]1
Activity (Rattus norvegicus [6]): Non-Toxic

Nc1nnc(SCc2ccc(F)cc2)[nH]1
Activity (Rattus norvegicus [1]): Non-Toxic
Activity (Endothelial cell [2]): Active

Oc1ccc(Cl)c2cccnc12 [CLOXYQUIN]
Activity (Endothelial cell [5]): Active
Activity (Rattus norvegicus [6]): Non-Toxic

O=[N+]([O-])c1cc(CN2CCOCC2)c(O)c2ncccc12
Activity (Endothelial cell [12]): Active
fold change (FC) [13]: 1.2
Activity (Rattus norvegicus [14]): Non-Toxic

CC(C)(C)c1ccc(CSc2nnc(N)[nH]2)cc1
pIC50 [3]: < 4.82
Activity (Rattus norvegicus [6]): Non-Toxic

O=[N+]([O-])c1ccc(O)c2ncccc12 [NITROXOLINE]
Activity (Rattus norvegicus [14]): Non-Toxic

Nc1n[nH]c(SCc2ccccc2)n1
Activity (Rattus norvegicus [1]): Non-Toxic
Activity (Endothelial cell [2]): Active

Cc1ccc2cccc(O)c2n1 [8-HYDROXY QUINALDINE]
pIC50 [4]: < 4.82
Activity (Rattus norvegicus [14]): Non-Toxic

C[C@H]1c2cccc(O)c2C(=O)C2=C(O)[C@]3(O)C(=O)C(C(N)=O)=C(O)[C@@H](N(C)C)[C@@H]3[C@@H](O)[C@@H]21
Activity (Endothelial cell [15]): Active

Cc1ccc(CSc2nnc(N)[nH]2)cc1
Activity (Rattus norvegicus [1]): Non-Toxic
Activity (Endothelial cell [2]): Active

O=C(O)c1ccc(-c2cc(Cl)ccc2Cl)o1
Activity (Rattus norvegicus [1]): Non-Toxic
